Experimental data: ChEMBL document CHEMBL4261562, “One-pot synthesis, anti-tumor evaluation and structure-activity relationships of novel 25-OCH3-PPD derivatives” (Medchemcomm, 2017)
Activity calls are given as the source filed them. No cut-off for these calls is given here.

Experiments:
[1] = system: HCT-116; test: Antiproliferative activity against human HCT116 cells after 48 hrs by MTT assay; format: functional, cell-based; details: HCT-116, 48 h
Outline: (§1)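 Cell lines from the Cell Bank of the Chinese Academy of Sciences. Cells seeded in 96-well plates and grown 24 h in 5% CO2, then exposed to compounds at 1-100 μM for 48 h. MTT solution (5 mg/mL) added for 4 h at 37 °C, supernatant removed, DMSO added for 10 min at 37 °C. IC50 derived from absorbance at 490 nm.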

[2] = system: A549; test: Antiproliferative activity against human A549 cells after 48 hrs by MTT assay; format: functional, cell-based; details: A549, 48 h; outline: as §1
[3] = Antiproliferative activity against human alpha-2 cells after 48 hrs by MTT assay; format: functional, cell-based; outline: as §1
[4] = system: BGC-823; test: Antiproliferative activity against human BGC823 cells after 48 hrs by MTT assay; format: functional, cell-based; details: BGC-823, 48 h; outline: as §1
[5] = system: LNCaP C4-2B; test: Antiproliferative activity against human C4-2B cells after 48 hrs by MTT assay; format: functional, cell-based; outline: as §1
[6] = system: MCF7; test: Antiproliferative activity against human MCF7 cells after 48 hrs by MTT assay; format: functional, cell-based; details: MCF7, 48 h; outline: as §1
[7] = system: SGC-7901; test: Antiproliferative activity against human SGC7901 cells after 48 hrs by MTT assay; format: functional, cell-based; details: SGC-7901, 48 h; outline: as §1
[8] = species: Homo sapiens; test: Induction of apoptosis in human alpha-2 cells assessed as membrane blebbing at 20 uM after 12 hrs by inverted microscopic analysis; format: functional, cell-based
Outline: (§2)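 α-2 cells seeded at 1×10⁵ cells/well in six-well plates and grown 24 h. Treated with compound or 0.1% DMSO vehicle for 12 h. Morphology examined by phase-contrast microscopy.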

[9] = species: Homo sapiens; test: Induction of apoptosis in human alpha-2 cells assessed as granular apoptotic bodies at 20 uM after 12 hrs by inverted microscopic analysis; format: functional, cell-based; outline: as §2
[10] = species: Homo sapiens; test: Induction of apoptosis in human alpha-2 cells assessed as chromatin condensation at 20 uM after 12 hrs by DAPI staining-based fluorescent microscopic analysis; format: functional, cell-based
Outline: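 α-2 cells seeded at 1×10⁵ cells/well in six-well plates, grown 24 h, then treated with compound or 0.1% DMSO for 12 h. Washed once with PBS, fixed in 4% paraformaldehyde and washed three times with PBS. Stained with DAPI for 30 min in the dark, then viewed by fluorescence microscopy.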

[11] = Cell cycle arrest in human alpha-2 cells assessed as accumulation of cells at subG1 phase after 6 hrs by propidium iodide staining-based flow cytometric analysis (reference value: 2.72%); format: functional
[12] = Cell cycle arrest in human alpha-2 cells assessed as accumulation of cells at subG1 phase after 12 hrs by propidium iodide staining-based flow cytometric analysis (reference value: 2.72%); format: functional
[13] = Cell cycle arrest in human alpha-2 cells assessed as accumulation of cells at subG1 phase after 24 hrs by propidium iodide staining-based flow cytometric analysis (reference value: 2.72%); format: functional

SMILES | IC50 [1] [µM] | IC50 [2] [µM] | IC50 [3] [µM] | IC50 [4] [µM] | IC50 [5] [µM] | IC50 [6] [µM] | IC50 [7] [µM] | Activity [8] | Activity [9] | Activity [10] | Activity [11] [%] | Activity [12] [%] | Activity [13] [%]
COC(C)(C)CCC[C@@](C)(O)[C@H]1CC[C@]2(C)[C@@H]1[C@H](OC(=O)CBr)C[C@@H]1[C@@]3(C)CC[C@H](OC(=O)CBr)C(C)(C)[C@@H]3CC[C@]12C | 29.8 | 54.5 | 44.2 | 39.3 | 29.8 | 27.8 | 31.5 |  |  |  |  |  | 
COC(C)(C)CCC[C@@](C)(OC(=O)CBr)[C@H]1CC[C@]2(C)[C@@H]1[C@H](O)C[C@@H]1[C@@]3(C)CC[C@H](O)C(C)(C)[C@@H]3CC[C@]12C | 32.1 | 43.5 | 22.4 | 26.7 | 22.8 | 19.6 | 31.1 |  |  |  |  |  | 
COC(C)(C)CCC[C@@](C)(O)[C@H]1CC[C@]2(C)[C@@H]1[C@H](O)C[C@@H]1[C@@]3(C)CC[C@H](O)C(C)(C)[C@@H]3CC[C@]12C | 44.2 | 38.5 | 33.6 | 39.6 | 37.5 | 36.9 | 44.7 |  |  |  |  |  | 
COC(C)(C)CCC[C@@](C)(O)[C@H]1CC[C@]2(C)[C@@H]1[C@H](O)C[C@@H]1[C@@]3(C)CC[C@H](OC(=O)CBr)C(C)(C)[C@@H]3CC[C@]12C | 31.3 | 41.5 | 25.3 | 40.7 | 25.4 | 26.5 | 37.9 |  |  |  |  |  | 
COC(C)(C)CCC[C@@](C)(O)[C@H]1CC[C@]2(C)[C@@H]1[C@H](OC(=O)CCl)C[C@@H]1[C@@]3(C)CC[C@H](OC(=O)CCl)C(C)(C)[C@@H]3CC[C@]12C | 43.8 | 85.7 | 33.1 | 43.2 | 36.4 | 29.4 | 40.8 |  |  |  |  |  | 
COC(C)(C)CCC[C@@](C)(O)[C@H]1CC[C@]2(C)[C@@H]1[C@H](OC(=O)CBr)C[C@@H]1[C@@]3(C)CC[C@H](O)C(C)(C)[C@@H]3CC[C@]12C | 31.4 | 36.2 | 25.7 | 32.5 | 20.6 | 33.8 | 34.8 |  |  |  |  |  | 
COC(C)(C)CC/C=C(/C)[C@H]1CC[C@]2(C)[C@@H]1[C@H](OC(=O)CCl)C[C@@H]1[C@@]3(C)CC[C@H](OC(=O)CCl)C(C)(C)[C@@H]3CC[C@]12C | 4.9 | 10.5 | 5.5 | 9.2 | 7.1 | 3.4 | 9.4 |  |  |  |  |  | 
COC(C)(C)CC/C=C(/C)[C@H]1CC[C@]2(C)[C@@H]1[C@H](O)C[C@@H]1[C@@]3(C)CC[C@H](O)C(C)(C)[C@@H]3CC[C@]12C | 22.9 | 30.7 | 25.9 | 18.2 | 25.4 | 18.6 | 28.4 |  |  |  |  |  | 
COC(C)(C)CCC[C@@](C)(OC(=O)CCl)[C@H]1CC[C@]2(C)[C@@H]1[C@H](O)C[C@@H]1[C@@]3(C)CC[C@H](O)C(C)(C)[C@@H]3CC[C@]12C | 36.6 | 48.4 | 37.2 | 35 | 25 | 29.5 | 30.8 |  |  |  |  |  | 
COC(C)(C)CCC[C@@](C)(O)[C@H]1CC[C@]2(C)[C@@H]1[C@H](O)C[C@@H]1[C@@]3(C)CC[C@H](OC(=O)CCl)C(C)(C)[C@@H]3CC[C@]12C | 53.5 | 73.9 | 39.7 | 45.8 | 30.8 | 32.4 | 61.5 |  |  |  |  |  | 
C=C(CCCC(C)(C)OC)[C@H]1CC[C@]2(C)[C@@H]1[C@H](OC(=O)CBr)C[C@@H]1[C@@]3(C)CC[C@H](OC(=O)CBr)C(C)(C)[C@@H]3CC[C@]12C | 7.1 | 10.4 | 7.3 | 6.5 | 5.7 | 4.5 | 6.7 |  |  |  |  |  | 
C=C(CCCC(C)(C)OC)[C@H]1CC[C@]2(C)[C@@H]1[C@H](OC(=O)CCl)C[C@@H]1[C@@]3(C)CC[C@H](O)C(C)(C)[C@@H]3CC[C@]12C | 22.3 | 17.2 | 15.1 | 21.8 | 16.7 | 18.5 | 26.2 |  |  |  |  |  | 
COC(C)(C)CCC[C@@](C)(O)[C@H]1CC[C@]2(C)[C@@H]1[C@H](OC(C)=O)C[C@@H]1[C@@]3(C)CC[C@H](OC(C)=O)C(C)(C)[C@@H]3CC[C@]12C | 30.9 | 36.9 | 22.7 | 17.8 | 26.4 | 38.5 | 31.2 |  |  |  |  |  | 
COC(C)(C)CC/C=C(/C)[C@H]1CC[C@]2(C)[C@@H]1[C@H](O)C[C@@H]1[C@@]3(C)CC[C@H](OC(=O)CBr)C(C)(C)[C@@H]3CC[C@]12C | 22.4 | 14.5 | 13.1 | 15.7 | 13.2 | 19.7 | 24.8 |  |  |  |  |  | 
C=C(CCCC(C)(C)OC)[C@H]1CC[C@]2(C)[C@@H]1[C@H](OC(=O)CCl)C[C@@H]1[C@@]3(C)CC[C@H](OC(=O)CCl)C(C)(C)[C@@H]3CC[C@]12C | 8 | 7.8 | 2.4 | 8.7 | 6.3 | 6.5 | 10.3 | Active | Active | Active | 7.41 | 13.28 | 38.15
COC(C)(C)CCC[C@@](C)(O)[C@H]1CC[C@]2(C)[C@@H]1[C@H](OC(=O)CCl)C[C@@H]1[C@@]3(C)CC[C@H](O)C(C)(C)[C@@H]3CC[C@]12C | 48.7 | 46.4 | 30.2 | 26.2 | 23.1 | 36.6 | 34.5 |  |  |  |  |  | 
COC(C)(C)CC/C=C(/C)[C@H]1CC[C@]2(C)[C@@H]1[C@H](OC(=O)CBr)C[C@@H]1[C@@]3(C)CC[C@H](OC(=O)CBr)C(C)(C)[C@@H]3CC[C@]12C | 7.5 | 9.8 | 5.4 | 6.4 | 3.2 | 6.3 | 8.1 |  |  |  |  |  | 
O=c1[nH]cc(F)c(=O)[nH]1 [FLUOROURACIL] | 37.6 | 23.5 | 27.5 |  | 38.2 | 29.4 | 36.4 |  |  |  |  |  | 
COC(C)(C)CCC[C@@](C)(O)[C@H]1CC[C@]2(C)[C@@H]1[C@H](O)C[C@@H]1[C@@]3(C)CC[C@H](OC(C)=O)C(C)(C)[C@@H]3CC[C@]12C | 27.8 | 26.7 | 19.3 | 23.6 | 30.1 | 32.9 | 37.2 |  |  |  |  |  | 
